Data from ChEMBL document CHEMBL1131058, “Studies on quinazolines and 1,2,4-benzothiadiazine 1,1-dioxides. 8.1, 2 synthesis and pharmacological evaluation of tricyclic fused quinazolines and 1,2,4-benzothiadiazine 1,1-dioxides as potential alpha1-adrenoceptor antagonists” (J Med Chem, 1998).

Tests used:
[1] = Selectivity ratio for binding affinity towards alpha2 and alpha-1 adrenoceptors
Procedure, shortened: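 Ratio of α2 Ki ([³H]clonidine binding) to α1 Ki ([³H]prazosin binding), both measured in rat cortical membrane competition assays.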

[2] = target: Serotonin 1 (5-HT1) receptor (Rattus norvegicus) (UniProt P28564+P30940+P19327+P28565); experiment: Compound is evaluated for binding affinity towards 5-hydroxytryptamine 1 receptor using [3H]5-HT in rat brain cortex at 10 uM; type: tissue-based
Procedure, shortened: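 Single-concentration screen at 10 µM in contract radioligand binding assays. Records whether inhibition of specific radioligand binding stayed below 50%.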

[3] = target: T1, Adrenergic receptor alpha-1 (Rattus norvegicus, UniProt P15823+P23944+P43140); experiment: Displacement of [3H]-prazosin from Alpha-1 adrenergic receptor of rat cortical membranes; type: cell membranes, Membrane
T1 sequence (P15823 whole entry): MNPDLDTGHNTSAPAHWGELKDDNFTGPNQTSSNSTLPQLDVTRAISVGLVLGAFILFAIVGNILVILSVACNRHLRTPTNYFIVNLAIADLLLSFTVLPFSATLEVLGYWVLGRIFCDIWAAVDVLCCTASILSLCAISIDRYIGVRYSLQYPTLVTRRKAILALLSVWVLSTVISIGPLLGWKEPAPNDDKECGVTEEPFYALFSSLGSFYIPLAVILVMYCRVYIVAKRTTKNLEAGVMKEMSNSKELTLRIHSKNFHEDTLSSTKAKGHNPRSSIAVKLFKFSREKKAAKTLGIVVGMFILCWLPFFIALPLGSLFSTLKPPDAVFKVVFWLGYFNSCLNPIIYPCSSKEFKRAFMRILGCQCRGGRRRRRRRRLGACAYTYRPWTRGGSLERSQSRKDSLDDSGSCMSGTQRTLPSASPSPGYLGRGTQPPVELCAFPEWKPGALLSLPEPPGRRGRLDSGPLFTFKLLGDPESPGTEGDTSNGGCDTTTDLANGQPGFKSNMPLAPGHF
T1 sequence (P23944 whole entry): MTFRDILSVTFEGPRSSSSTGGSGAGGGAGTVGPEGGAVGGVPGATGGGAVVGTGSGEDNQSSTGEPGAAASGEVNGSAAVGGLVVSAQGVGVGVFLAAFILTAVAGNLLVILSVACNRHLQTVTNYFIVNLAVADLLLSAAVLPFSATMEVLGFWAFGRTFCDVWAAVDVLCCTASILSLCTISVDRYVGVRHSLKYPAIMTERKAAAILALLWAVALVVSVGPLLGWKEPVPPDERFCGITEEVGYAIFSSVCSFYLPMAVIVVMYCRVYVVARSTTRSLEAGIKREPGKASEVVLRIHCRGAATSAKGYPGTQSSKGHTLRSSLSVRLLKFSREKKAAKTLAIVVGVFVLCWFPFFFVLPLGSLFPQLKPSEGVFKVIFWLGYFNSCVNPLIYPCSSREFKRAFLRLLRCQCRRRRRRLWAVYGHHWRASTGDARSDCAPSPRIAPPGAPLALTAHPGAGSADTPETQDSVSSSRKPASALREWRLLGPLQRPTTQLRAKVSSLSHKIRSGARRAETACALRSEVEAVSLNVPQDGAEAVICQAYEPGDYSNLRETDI
T1 sequence (P43140 whole entry): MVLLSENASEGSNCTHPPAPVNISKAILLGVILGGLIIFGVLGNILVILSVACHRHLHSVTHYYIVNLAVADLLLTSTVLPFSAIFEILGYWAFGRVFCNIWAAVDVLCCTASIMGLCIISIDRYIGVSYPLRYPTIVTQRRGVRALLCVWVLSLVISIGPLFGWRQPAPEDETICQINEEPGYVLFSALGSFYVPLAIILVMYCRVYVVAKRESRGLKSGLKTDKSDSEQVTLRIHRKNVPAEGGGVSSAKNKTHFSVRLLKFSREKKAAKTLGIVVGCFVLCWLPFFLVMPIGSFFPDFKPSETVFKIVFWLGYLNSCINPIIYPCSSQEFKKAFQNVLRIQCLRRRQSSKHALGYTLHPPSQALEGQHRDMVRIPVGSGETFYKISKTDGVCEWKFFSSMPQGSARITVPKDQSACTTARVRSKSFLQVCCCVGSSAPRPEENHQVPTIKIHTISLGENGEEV
Procedure, shortened: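 Triplicate competition binding against 0.2-0.25 nM [³H]prazosin in Tris buffer pH 7.4, 30 min at room temperature. Competitor range 0.1-200 nM. Nonspecific binding defined with 10 µM phentolamine. Reaction stopped by GF/B filtration with two cold Tris washes. Membrane protein 300-400 µg per assay. Ki calculated from the data; mean ± SEM of 3-6 experiments.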

[4] = target: T2, Alpha-2A adrenergic receptor (Homo sapiens, UniProt P08913); experiment: Compound is evaluated for binding affinity towards Alpha-2A adrenergic receptor using [3H]MK912
T2 sequence (P08913 whole entry): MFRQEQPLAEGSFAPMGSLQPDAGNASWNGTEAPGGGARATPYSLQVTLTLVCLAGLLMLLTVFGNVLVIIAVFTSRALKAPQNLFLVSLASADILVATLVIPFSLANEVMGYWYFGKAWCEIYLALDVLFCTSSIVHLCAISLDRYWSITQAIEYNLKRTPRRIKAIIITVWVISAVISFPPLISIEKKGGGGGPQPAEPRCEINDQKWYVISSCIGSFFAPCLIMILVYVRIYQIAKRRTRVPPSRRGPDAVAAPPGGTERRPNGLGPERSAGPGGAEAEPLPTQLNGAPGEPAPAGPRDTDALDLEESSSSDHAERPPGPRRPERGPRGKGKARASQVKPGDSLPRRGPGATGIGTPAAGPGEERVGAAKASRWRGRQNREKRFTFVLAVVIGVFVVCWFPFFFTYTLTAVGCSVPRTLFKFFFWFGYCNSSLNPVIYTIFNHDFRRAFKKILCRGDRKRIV

[5] = target: T3, 5-hydroxytryptamine receptor 1A (Rattus norvegicus, UniProt P19327); experiment: Compound is evaluated for binding affinity towards 5-hydroxytryptamine 1A receptor using [3H]-8-OH- -DPAT in rat brain cortex; type: tissue-based
T3 sequence (P19327 whole entry): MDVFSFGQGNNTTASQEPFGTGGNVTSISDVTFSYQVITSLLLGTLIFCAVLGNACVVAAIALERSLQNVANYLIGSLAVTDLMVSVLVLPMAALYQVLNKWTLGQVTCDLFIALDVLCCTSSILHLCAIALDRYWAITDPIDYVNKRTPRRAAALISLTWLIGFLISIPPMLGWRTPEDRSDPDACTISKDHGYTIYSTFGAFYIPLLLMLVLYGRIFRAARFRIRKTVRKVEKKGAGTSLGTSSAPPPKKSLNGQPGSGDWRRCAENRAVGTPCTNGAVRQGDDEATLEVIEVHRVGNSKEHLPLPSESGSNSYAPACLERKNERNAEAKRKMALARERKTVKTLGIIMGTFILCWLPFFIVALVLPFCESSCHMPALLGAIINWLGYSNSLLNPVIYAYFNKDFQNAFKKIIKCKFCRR
Procedure, shortened: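 Contract radioligand competition binding. Sources: 5-HT1 and 5-HT1A in rat brain cortex; 5-HT2 and σ2 in rat brain; σ in guinea pig brain; D2, rhD2 and rhD3 in CHO cells with [³H]spiperone; H1 in guinea pig lung with [³H]pyrilamine. Inhibition constants reported; no constant given where inhibition at 10 µM was below 50%.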

Ki [4] | Compound | Ratio [1] | inhibition [2] | Ki [3] | Ki [5]
 | Oc1nc2ccccc2c2ncc(CN3CCN(c4ccccc4Cl)CC3)n12 | 382 | < 50% |  | 
0.872 µM | COc1ccccc1N1CCN(C[C@H]2CN=C3c4ccccc4N=C(SC)N32)CC1 | 3500 |  | 0.001 µM | 
 | COc1ccccc1N1CCN(Cc2cn3c(O)nc4ccccc4c3n2)CC1 | 1030 | < 50% |  | 
 | COc1ccccc1N1CCN(C[C@@H]2CN=C3c4ccccc4NC(=O)N32)CC1 | > 384 |  | 0.026 µM | 
3 µM | COc1ccccc1N1CCN(C[C@@H]2CN=C3c4ccccc4N=C(SC)N32)CC1 | 62.5 |  | 0.144 µM | 
 | COc1ccccc1N1CCN(Cc2cnc3c4ccccc4nc(O)n23)CC1 | 1550 | < 50% |  | 4 µM
 | COc1ccccc1N1CCN(CC2CN=C3c4ccccc4N=C(SC)N32)CC1 (stereo not given) | 1080 |  | 0.0009 µM | 0.237 µM
0.444 µM | COc1ccccc1N1CCN(C[C@H]2CN=C3c4ccccc4NC(=O)N32)CC1 | 1410 |  | 0.00013 µM | 

Compound | Ki [4] | Ratio [1] | inhibition [2] | Ki [3] | Ki [5]
COc1ccccc1N1CCN(CC2CN3C(=O)Nc4ccccc4C3=N2)CC1 (stereo not given) | 0.547 µM | 247 |  | 0.00093 µM | 0.238 µM
